Assay results reported in ChEMBL document CHEMBL1165966, “ppGpp analogues inhibit synthetase activity of Rel proteins from Gram-negative and Gram-positive bacteria” (Bioorg Med Chem, 2010).
Where a chain is given by its changes, count along the chain named. Calls of active or inactive are those of the source. The calls are words filed in the database; no cut-off is given here.

What was measured:
[1] = biological target: T1, Bifunctional (p)ppGpp synthase/hydrolase RelA (Streptococcus dysgalactiae subsp. equisimilis) (UniProt Q54089); assay: Inhibition of synthetic activity of Streptococcus equisimilis RelA assessed as inhibition of (p)ppGpp accumulation at 5 to 10 mM after 5 mins
T1 sequence (whole entry): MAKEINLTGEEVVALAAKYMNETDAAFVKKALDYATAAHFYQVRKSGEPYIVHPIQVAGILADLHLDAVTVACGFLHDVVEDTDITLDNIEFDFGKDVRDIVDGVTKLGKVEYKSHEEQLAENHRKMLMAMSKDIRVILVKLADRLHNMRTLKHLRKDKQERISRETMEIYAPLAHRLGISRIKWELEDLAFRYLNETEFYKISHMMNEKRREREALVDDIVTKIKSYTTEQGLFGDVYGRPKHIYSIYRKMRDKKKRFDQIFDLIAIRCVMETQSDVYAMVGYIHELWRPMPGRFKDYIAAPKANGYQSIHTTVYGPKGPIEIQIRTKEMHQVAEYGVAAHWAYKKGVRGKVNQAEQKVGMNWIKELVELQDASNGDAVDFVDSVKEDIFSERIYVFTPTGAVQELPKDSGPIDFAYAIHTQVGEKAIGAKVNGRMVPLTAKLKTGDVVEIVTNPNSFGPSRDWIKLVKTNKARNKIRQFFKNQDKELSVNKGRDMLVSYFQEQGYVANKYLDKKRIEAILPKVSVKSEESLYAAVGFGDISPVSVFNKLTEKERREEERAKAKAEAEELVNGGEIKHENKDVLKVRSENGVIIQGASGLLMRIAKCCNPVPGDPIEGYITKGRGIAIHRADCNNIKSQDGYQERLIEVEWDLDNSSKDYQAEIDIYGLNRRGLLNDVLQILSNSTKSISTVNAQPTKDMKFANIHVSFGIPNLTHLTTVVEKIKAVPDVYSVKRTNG

[2] = biological target: T2, GTP pyrophosphokinase (Escherichia coli K-12) (UniProt P0AG20); assay: Inhibition of synthetic activity of Escherichia coli RelA assessed as inhibition of (p)ppGpp accumulation at 5 to 10 mM after 60 mins
T2 sequence (whole entry): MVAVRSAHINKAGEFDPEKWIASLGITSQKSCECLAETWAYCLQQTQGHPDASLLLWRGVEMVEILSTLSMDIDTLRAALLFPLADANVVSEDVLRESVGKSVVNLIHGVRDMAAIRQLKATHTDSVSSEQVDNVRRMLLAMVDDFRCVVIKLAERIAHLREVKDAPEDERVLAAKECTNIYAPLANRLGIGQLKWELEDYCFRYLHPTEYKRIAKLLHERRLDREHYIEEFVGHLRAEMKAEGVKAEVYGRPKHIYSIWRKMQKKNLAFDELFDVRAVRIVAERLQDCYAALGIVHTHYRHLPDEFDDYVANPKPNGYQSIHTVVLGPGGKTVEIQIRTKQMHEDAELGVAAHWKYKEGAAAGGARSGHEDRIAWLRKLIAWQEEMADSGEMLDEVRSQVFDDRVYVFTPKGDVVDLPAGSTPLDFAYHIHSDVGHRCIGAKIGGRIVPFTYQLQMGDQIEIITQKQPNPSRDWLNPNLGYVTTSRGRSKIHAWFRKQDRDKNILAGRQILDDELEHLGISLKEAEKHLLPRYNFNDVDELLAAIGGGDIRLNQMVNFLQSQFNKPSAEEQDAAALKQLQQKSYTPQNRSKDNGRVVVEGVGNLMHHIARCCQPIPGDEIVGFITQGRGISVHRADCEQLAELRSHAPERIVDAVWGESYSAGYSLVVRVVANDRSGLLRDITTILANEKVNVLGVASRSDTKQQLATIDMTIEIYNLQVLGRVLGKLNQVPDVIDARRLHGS

[3] = biological target: T2, GTP pyrophosphokinase (Escherichia coli K-12); assay: Inhibition of Escherichia coli RelA catalytic site at 5 mM in presence of increasing concentration of ATP
Summary of the method: (§1)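 The buffer was Tris–HCl pH 7.4 with DTT, MgCl2, KCl and (NH4)2SO4. Analogue was held at 5 mM while GTP or ATP was raised. Reactions ran 60 min at room temperature, were stopped with formic acid, and (p)ppGpp accumulation was the read-out.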

[4] = tested on: T3, GTP pyrophosphokinase (Escherichia coli K-12), P0AG20 [G251E]; assay: Inhibition of Escherichia coli RelA G251E mutant dissociation from ribosome at 1 to 10 mM after 4 hrs by chemiluminescence assay
T3 sequence (whole entry): T2 sequence (whole entry) with G251E
Summary of the method: (§2)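 Ribosomes were isolated through a 40% sucrose cushion from E. coli grown in LB at 37 °C. RelA plus ribosomes and analogue at 1–10 mM were centrifuged 4 h at 32,000 rpm, 4 °C, and split into soluble and ribosomal fractions. Ribosomal fractions were run on 12% SDS-PAGE, blotted to PVDF and probed with anti-His antibody (1:10,000).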

[5] = biological target: T2, GTP pyrophosphokinase (Escherichia coli K-12); assay: Inhibition of synthetic activity of Escherichia coli RelA assessed as inhibition of (p)ppGpp accumulation at 0.1 to 0.5 mM after 60 mins
[6] = biological target: T2, GTP pyrophosphokinase (Escherichia coli K-12); assay: Inhibition of Escherichia coli RelA catalytic site at 5 mM in presence of increasing concentration of GTP; summary of the method: as §1
[7] = biological target: T2, GTP pyrophosphokinase (Escherichia coli K-12); assay: Inhibition of Escherichia coli RelA dissociation from L11 mutated ribosome assessed as increase in bound protein at 1 to 10 mM after 4 hrs by chemiluminescence assay relative to control; summary of the method: as §2
[8] = biological target: T1, Bifunctional (p)ppGpp synthase/hydrolase RelA (Streptococcus dysgalactiae subsp. equisimilis); assay: Inhibition of Streptococcus equisimilis RelA catalytic site at 5 mM in presence of increasing concentration of GTP
[9] = biological target: T2, GTP pyrophosphokinase (Escherichia coli K-12); assay: Inhibition of synthetic activity of Escherichia coli RelA assessed as inhibition of (p)ppGpp accumulation at > 1 mM after 60 mins
[10] = biological target: T1, Bifunctional (p)ppGpp synthase/hydrolase RelA (Streptococcus dysgalactiae subsp. equisimilis); assay: Inhibition of Streptococcus equisimilis RelA catalytic site at 5 mM in presence of increasing concentration of ATP
[11] = biological target: T1, Bifunctional (p)ppGpp synthase/hydrolase RelA (Streptococcus dysgalactiae subsp. equisimilis); assay: Inhibition of synthetic activity of Streptococcus equisimilis RelA assessed as inhibition of (p)ppGpp accumulation at 0.5 mM after 5 mins
[12] = biological target: T2, GTP pyrophosphokinase (Escherichia coli K-12); assay: Inhibition of Escherichia coli RelA dissociation from ribosome assessed as increase in bound protein at 1 to 10 mM after 4 hrs by chemiluminescence assay relative to control; summary of the method: as §2
Escherichia coli = assay: Inhibition of synthetic activity of Escherichia coli RelA C638F mutant at 1 to 10 mM
Summary of the method: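 Analogue was added at 1, 5 or 10 mM in duplicate lanes. The buffer was Tris–HCl pH 7.4 containing DTT, MgCl2, KCl and (NH4)2SO4. Reactions ran at room temperature and were stopped with formic acid.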

| inhibition [1] | inhibition [2] | SMILES | also measured |
| --- | --- | --- | --- |
| Active | Active | Nc1nc2c(ncn2[C@@H]2O[C@H](COP(=O)(O)CP(=O)(O)O)[C@@H](OP(=O)(O)CP(=O)(O)O)[C@H]2O)c(=O)[nH]1 | – |
| Active | Active | Nc1nc2c(ncn2[C@H]2C[C@H](OP(=O)(O)CP(=O)(O)O)[C@@H](COP(=O)(O)CP(=O)(O)O)O2)c(=O)[nH]1 | inhibition [3]: Active; inhibition [4]: inactive; inhibition [5]: inactive; inhibition [6]: inactive; inhibition [7]: inactive; inhibition [8]: inactive; inhibition [9]: > 50%; inhibition [10]: Active; inhibition [11]: > 50%; fold change (FC) [12]: 3; inhibition (Escherichia coli): Active |
| Active | Active | CC(C)C(=O)Nc1nc2c(ncn2[C@@H]2O[C@H](COP(=O)(O)CP(=O)(O)O)[C@@H](OP(=O)(O)CP(=O)(O)O)[C@H]2O)c(=O)[nH]1 | – |
| Active | Active | Nc1nc2c(ncn2[C@H]2C[C@H](OP(=O)(O)CP(=O)(O)O)[C@@H](CO)O2)c(=O)[nH]1 | – |
| Active | Active | CC1(C)O[C@@H]2[C@H](O1)[C@@H](COP(=O)(O)CP(=O)(O)O)O[C@H]2n1cnc2c(=O)[nH]c(N)nc21 | – |
| Active | Active | CC(C)C(=O)Nc1nc2c(ncn2[C@@H]2O[C@H](COP(=O)(O)CP(=O)(O)O)[C@@H](OP(=O)(O)CP(=O)(O)O)[C@H]2O[Si](C)(C)C(C)(C)C)c(=O)[nH]1 | – |

| SMILES | inhibition [1] | inhibition [2] | also measured |
| --- | --- | --- | --- |
| Nc1nc2c(ncn2[C@@H]2O[C@H](COP(=O)(O)CP(=O)(O)O)[C@@H](O)[C@H]2O)c(=O)[nH]1 | Active | Active | – |
